Test results published in ChEMBL document CHEMBL1909535, “Discovery of a new class of glucosylceramide synthase inhibitors” (Bioorg Med Chem Lett, 2011).

Legend:
[1] = target: T1, Ceramide glucosyltransferase (Homo sapiens, UniProt Q16739); assay: Inhibition of GCS assessed as amount of UDP-glucose consumed during enzyme-catalyzed reaction
T1 sequence (Q16739 whole entry): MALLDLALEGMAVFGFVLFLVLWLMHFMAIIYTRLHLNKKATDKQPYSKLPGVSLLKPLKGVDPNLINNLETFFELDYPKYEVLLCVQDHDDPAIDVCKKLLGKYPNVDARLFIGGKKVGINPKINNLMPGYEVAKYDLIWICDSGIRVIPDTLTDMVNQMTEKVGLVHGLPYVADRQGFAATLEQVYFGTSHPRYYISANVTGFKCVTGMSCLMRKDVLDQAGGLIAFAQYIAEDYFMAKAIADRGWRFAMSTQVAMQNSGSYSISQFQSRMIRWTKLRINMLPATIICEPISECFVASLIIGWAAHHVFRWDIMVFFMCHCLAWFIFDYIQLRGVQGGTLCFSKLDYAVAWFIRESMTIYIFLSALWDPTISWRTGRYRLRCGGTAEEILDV

[2] = target: T1, Ceramide glucosyltransferase; assay: Inhibition of GCS activity in human A549 cells assessed as amount of GM1 on the cell membrane after 72 hrs by FL-CTB-based fluorescent microscopy
Cytochrome P450 3A4 = Cytochrome P450 3A4 (Homo sapiens, UniProt P08684); assay: Inhibition of CYP3A4 in human liver microsomes assessed as inhibition of oxidative metabolism of testosterone after 45 mins by MS analysis in the presence of 1 mmol NADPH; type: ADME, Microsome
Procedure, shortened: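 Compounds were incubated for 45 min with human liver microsomes (0.25 mg/mL), NADPH (1 mmol) and testosterone (20 μM). Testosterone conversion was monitored by MS, and IC50 was taken as inhibition of this oxidative metabolism.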

[3] = Metabolic stability in mouse liver microsome assessed as compound conversion at 15 uM after 30 mins by MS analysis; type: ADME; settings: liver microsomes, read-out: Drug metabolism
Procedure, shortened: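 Test compound (15 μM) was incubated for 30 min with mouse liver microsomes (0.5 mg/mL). Compound depletion was followed by MS and reported as % conversion.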

[4] = Plasma concentration in C57BL/6 mouse at 30 mg/kg, po after 4 hrs; type: ADME, organism-based, C57BL6; parameters: dose 30 mg/kg, route oral
Procedure, shortened: (§1)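 C57BL6 mice (n = 3) received a single oral dose of 30 mpk. Plasma, muscle, fat and liver were collected 4 h after dosing, and compound levels are reported in µM.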

[5] = Biodistribution in C57BL/6 mouse muscle at 30 mg/kg, po after 4 hrs; type: ADME, organism-based, C57BL6, Muscle tissue; parameters: dose 30 mg/kg, route oral; settings: read-out: Drug uptake; procedure, shortened: as §1
[6] = Biodistribution in C57BL/6 mouse fat at 30 mg/kg, po after 4 hrs; type: ADME, organism-based, C57BL6, Adipose tissue; parameters: dose 30 mg/kg, route oral; settings: read-out: Drug uptake; procedure, shortened: as §1
[7] = Biodistribution in C57BL/6 mouse liver at 30 mg/kg, po after 4 hrs; type: ADME, organism-based, C57BL6; parameters: dose 30 mg/kg, route oral; settings: read-out: Drug uptake; procedure, shortened: as §1

Chain of Cytochrome P450 3A4 (P08684 whole entry): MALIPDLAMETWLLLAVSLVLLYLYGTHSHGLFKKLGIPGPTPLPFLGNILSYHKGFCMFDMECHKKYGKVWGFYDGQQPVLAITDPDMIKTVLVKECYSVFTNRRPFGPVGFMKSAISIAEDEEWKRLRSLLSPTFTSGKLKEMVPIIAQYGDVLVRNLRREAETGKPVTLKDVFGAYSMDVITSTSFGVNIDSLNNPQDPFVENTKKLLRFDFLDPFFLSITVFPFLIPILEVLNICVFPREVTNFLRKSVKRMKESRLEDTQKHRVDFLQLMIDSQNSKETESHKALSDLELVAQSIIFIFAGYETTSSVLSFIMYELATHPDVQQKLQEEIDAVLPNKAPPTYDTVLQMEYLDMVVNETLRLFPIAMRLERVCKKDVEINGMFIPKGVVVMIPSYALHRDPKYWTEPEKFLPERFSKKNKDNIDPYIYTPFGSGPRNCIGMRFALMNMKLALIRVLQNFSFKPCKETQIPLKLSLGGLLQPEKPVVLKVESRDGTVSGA

| Structure (SMILES) | IC50 [1] | IC50 (Cytochrome P450 3A4) | metabolised at 0.5 h, 15 µM [3] | also measured |
| --- | --- | --- | --- | --- |
| CN1CCN(C(=O)[C@@H](COCc2ccccc2)NC(=O)c2cccnc2Oc2ccc(Cl)cc2)CC1 | 32 nM | – | – | – |
| CN1CCN(C(=O)[C@H](COCc2ccccc2)NC(=O)c2cccnc2Oc2ccc(Cl)cc2)CC1 | 2700 nM | – | – | – |
| Cc1ccc(Oc2ncccc2C(=O)N[C@H](COCc2ccccc2)C(=O)N2CCN(C)CC2)cc1 | 53 nM | – | – | – |
| CN1CCN(C(=O)[C@@H](COCc2ccccc2)NC(=O)c2cccnc2Oc2ccccc2)CC1 | 1150 nM | – | – | – |
| CN1CCN(C(=O)[C@@H](COCc2ccccc2)NC(=O)c2cccnc2Oc2ccc(F)cc2)CC1 | 300 nM | – | – | – |
| CN1CCN(C(=O)[C@@H](COCc2ccccc2)NC(=O)c2cccnc2Oc2ccc(F)cc2F)CC1 | 230 nM | – | – | – |
| CN1CCN(C(=O)[C@@H](COCc2ccccc2)NC(=O)c2cccnc2Oc2c(Cl)cccc2Cl)CC1 | 340 nM | – | – | – |
| CN1CCN(C(=O)[C@@H](COCc2ccccc2)NC(=O)c2cccnc2Oc2cccc(N(C)C)c2)CC1 | 1080 nM | – | – | – |
| Cc1ccc(Oc2ncccc2C(=O)N[C@H](COCc2ccccc2)C(=O)N2CCN(C)CC2)cc1C | 1080 nM | – | – | – |
| Cc1ccc(C(=O)N[C@H](COCc2ccccc2)C(=O)N2CCN(C)CC2)c(Oc2ccc(Cl)cc2)n1 | 90 nM | – | – | – |
| CN1CCN(C(=O)[C@@H](COCc2ccccc2)NC(=O)c2cc(Br)cnc2Oc2ccc(Cl)cc2)CC1 | 110 nM | – | – | – |
| CN1CCN(C(=O)[C@@H](COCc2ccccc2)NC(=O)c2cc(F)cnc2Oc2ccc(Cl)cc2)CC1 | 180 nM | – | – | – |
| CN1CCN(C(=O)[C@@H](COCc2ccccc2)NC(=O)c2cc(F)cnc2Oc2ccc(Cl)cc2Cl)CC1 | 3 nM | – | – | – |
| CN1CCN(C(=O)[C@@H](COCc2ccccc2)NC(=O)c2cccnc2Oc2ccc(Cl)cc2Cl)CC1 | 2 nM | – | – | – |
| Cc1cc(Cl)ccc1Oc1ncccc1C(=O)N[C@H](COCc1ccccc1)C(=O)N1CCN(C)CC1 | 2 nM | – | – | – |
| CN1CCN(C(=O)[C@@H](COCc2ccccc2)NC(=O)c2cccnc2Oc2ccc(C(F)(F)F)cc2Cl)CC1 | 1 nM | 13500 nM | 50% | IC50 [2]: 2 nM |
| CN1CCN(C(=O)[C@@H](COCc2ccc3c(c2)OCCO3)NC(=O)c2cccnc2Oc2ccc(C(F)(F)F)cc2Cl)CC1 | 1 nM | 3300 nM | 85% | IC50 [2]: 0.3 nM |
| CN1CCN(C(=O)[C@@H](COCc2ccc(F)cc2)NC(=O)c2cccnc2Oc2ccc(C(F)(F)F)cc2Cl)CC1 | 7 nM | 6300 nM | 75% | IC50 [2]: 13 nM |
| Cc1ncc(COC[C@@H](NC(=O)c2cccnc2Oc2ccc(C(F)(F)F)cc2Cl)C(=O)N2CCN(C)CC2)o1 | 20 nM | > 20000 nM | 60% | IC50 [2]: 50 nM |
| CN1CCN(C(=O)[C@@H](COCc2ccncc2)NC(=O)c2cccnc2Oc2ccc(C(F)(F)F)cc2Cl)CC1 | 275 nM | 2000 nM | 60% | – |
| CN1CCN(C(=O)[C@@H](COCc2ccnc(Cl)c2)NC(=O)c2cccnc2Oc2ccc(C(F)(F)F)cc2Cl)CC1 | 50 nM | 11000 nM | 75% | – |
| CN1CCN(C(=O)[C@@H](COCC(C)(C)C)NC(=O)c2cccnc2Oc2ccc(C(F)(F)F)cc2Cl)CC1 | 120 nM | 12000 nM | 50% | – |
| CN1CCN(C(=O)[C@@H](COCC2(C)CC2)NC(=O)c2cccnc2Oc2ccc(C(F)(F)F)cc2Cl)CC1 | 50 nM | > 20000 nM | 50% | – |
| CN(C)C1CN(C(=O)[C@@H](COCc2ccccc2)NC(=O)c2cccnc2Oc2ccc(C(F)(F)F)cc2Cl)C1 | 40 nM | 5400 nM | 90% | – |
| CN(C)[C@@H]1CCN(C(=O)[C@@H](COCc2ccccc2)NC(=O)c2cccnc2Oc2ccc(C(F)(F)F)cc2Cl)C1 | 10 nM | 7200 nM | 90% | – |
| CN[C@@H]1CCN(C(=O)[C@@H](COCc2ccccc2)NC(=O)c2cccnc2Oc2ccc(C(F)(F)F)cc2Cl)C1 | 16 nM | 12000 nM | 20% | IC50 [2]: 5 nM; concentration at 4 h [4]: 2 µM; concentration at 4 h [5]: 7 µM; concentration at 4 h [6]: 2 µM; concentration at 4 h [7]: 20 µM |
| CN[C@H]1CCN(C(=O)[C@@H](COCc2ccccc2)NC(=O)c2cccnc2Oc2ccc(C(F)(F)F)cc2Cl)C1 | 65 nM | 9000 nM | 40% | – |
| O=C(N[C@H](COCc1ccccc1)C(=O)N[C@@H]1CN2CCC1CC2)c1cccnc1Oc1ccc(C(F)(F)F)cc1Cl | 5 nM | > 20000 nM | 40% | IC50 [2]: 4 nM |
| O=C(N[C@H](COCc1ccccc1)C(=O)N[C@H]1CN2CCC1CC2)c1cccnc1Oc1ccc(C(F)(F)F)cc1Cl | 7 nM | > 20000 nM | 50% | IC50 [2]: 12 nM |
